According to ChEMBL document CHEMBL1135606, “Synthesis, stability, and antimalarial activity of new hydrolytically stable and water-soluble (+)-deoxoartelinic acid” (J Med Chem, 2002):
In brackets after ≈: the same amount, converted by molar mass.

Key:
[1] = Half life was reported; assay type: ADME
In short: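 Simulated stomach acid stability: compound at 1 mg/mL in 0.01 N HCl, pH 2.0, sealed, 37 °C. Acetal-type compounds sampled at 0–1400 min; non-acetal-type at 2–14 days. Remaining drug quantified by reverse-phase C-18 HPLC (ammonium acetate/acetonitrile, internal standard). Half-life from pseudo-first-order disappearance.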

Mus musculus [2] = assay: Percent of infected erythrocytes in Blood schizonticidal activity against Plasmodium chabaudi in mice at a concentration of 10 mg/kg/day on day 1; assay type: functional
In short: (§1)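 Female BALB/c mice (18–20 g, SPF), groups of five, infected iv on day 1 with 1 × 10^7 P. chabaudi ANKA-infected erythrocytes. Dosing ip began 2 h post-inoculation, once daily for 4 days, at 10 mg/kg/day in 10% DMSO/PBS. On day 5, Giemsa-stained smears; ≥1000 red cells counted; % infected erythrocytes per mouse, compared with controls.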

Mus musculus [3] = assay: In vivo antimalarial activity against Plasmodium chabaudi in mice (Mus musculus) and its survival rate reported; assay type: functional
Plasmodium falciparum [4] = assay: In vitro antimalarial activity against chloroquine-sensitive Plasmodium falciparum 3D7; assay type: functional; settings: read-out: ED50 (the source's name)
In short: (§2)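 Asexual P. falciparum (3D7 or K1) in A+ erythrocytes, RPMI 1640, 5% hematocrit, 37 °C, 5% CO2. Synchronized ring stages at 1% parasitemia. Triplicate 3-fold dilutions from a final top concentration of 30 µg/mL. 24 h incubation, then [3H]-hypoxanthine (0.1 µCi/well) for a further 24 h. Incorporation read by scintillation counting; ED50 from curve fitting.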

Mus musculus [5] = assay: Percent of infected erythrocytes in Blood schizonticidal activity against Plasmodium chabaudi in mice at a concentration of 10 mg/kg/day on day 3; assay type: functional
Mus musculus [6] = assay: In vivo antimalarial activity against Plasmodium chabaudi in mice (Mus musculus) and its survival was reported; assay type: functional
Mus musculus [7] = assay: Percent of infected erythrocytes in Blood schizonticidal activity against Plasmodium chabaudi in mice at a concentration of 10 mg/kg/day on day 2; assay type: functional
Mus musculus [8] = assay: Percent of infected erythrocytes in Blood schizonticidal activity against Plasmodium chabaudi in mice at a concentration of 10 mg/kg/day on day 4; assay type: functional; in short: as §1
Plasmodium falciparum [9] = assay: In vitro antimalarial activity against chloroquine-resistant Plasmodium falciparum K1; assay type: functional; settings: read-out: ED50 (the source's name); in short: as §2
Mus musculus [10] = assay: Percent of infected erythrocytes in Blood schizonticidal activity against Plasmodium chabaudi in mice at a concentration of 10 mg/kg/day on day 5; assay type: functional; in short: as §1

SMILES | half-life [1] [h] | Infected erythrocytes (Mus musculus [2]) [%] | Survival rate (Mus musculus [3]) [%] | EC50 (Plasmodium falciparum [4]) [ng/mL] | Infected erythrocytes (Mus musculus [5]) [%] | Survival (Mus musculus [6]) | Infected erythrocytes (Mus musculus [7]) [%] | Infected erythrocytes (Mus musculus [8]) [%] | EC50 (Plasmodium falciparum [9]) [ng/mL] | Infected erythrocytes (Mus musculus [10]) [%]
CCCC[C@H]1O[C@@H]2O[C@]3(C)CC[C@H]4[C@H](C)CC[C@@H]([C@H]1C)[C@@]24OO3 | 187 | – | – | – | – | – | – | – | – | –
C[C@H]1[C@@H](CCc2ccc(C(=O)O)cc2)O[C@@H]2O[C@]3(C)CC[C@H]4[C@H](C)CC[C@@H]1[C@@]24OO3 | 259 | 0.5 | 100 | 1.1 (≈ 2.64 nM) | 2.9 | 5 | 0.5 | 0.5 | 0.6 (≈ 1.44 nM) | 0.3
C[C@@H]1[C@H](OCc2ccc(C(=O)O)cc2)O[C@@H]2O[C@@]3(C)CC[C@@H]4[C@@H](C)CC[C@@H]1[C@]24OO3 [ARTELINIC ACID] | 13.1 | – | – | 4 (≈ 9.56 nM) | – | – | – | – | 1.4 (≈ 3.35 nM) | –
C[C@@H]1CC[C@H]2[C@@H](C)C(=O)O[C@@H]3O[C@@]4(C)CC[C@@H]1[C@]32OO4 [ARTEMISININ] | – | – | – | 2.9 (≈ 10.3 nM) | – | – | – | – | 0.7 (≈ 2.48 nM) | –
CCO[C@H]1O[C@@H]2O[C@@]3(C)CC[C@H]4[C@H](C)CC[C@@H]([C@H]1C)[C@@]24OO3 [ARTEMOTIL] | 11 | – | 60 | 0.2 (≈ 0.64 nM) | – | 3 | – | – | 0.9 (≈ 2.88 nM) | –
C[C@H]1[C@H](OC(=O)CCC(=O)O)O[C@@H]2O[C@@]3(C)CC[C@H]4[C@H](C)CC[C@@H]1[C@@]24OO3 [ARTESUNATE] | – | – | – | 0.2 (≈ 0.52 nM) | – | – | – | – | 0.6 (≈ 1.56 nM) | –
CCN(CC)CCCC(C)Nc1ccnc2cc(Cl)ccc12 (stereo not drawn) [CHLOROQUINE] | – | 65 | 0 | 8 (≈ 25 nM) | 62.1 | 0 | 71.3 | 82.4 | 220 (≈ 688 nM) | 81.3
C[C@@H]1CC[C@H]2[C@@H](C)CO[C@@H]3O[C@]4(C)CC[C@@H]1[C@]32OO4 [DEOXOARTEMISININ] | 245 | – | – | – | – | – | – | – | – | –
